Source: ChEMBL document CHEMBL1687766, “In vitro activity of the new multivalent glycopeptide-cephalosporin antibiotic TD-1792 against vancomycin-nonsusceptible Staphylococcus isolates” (Antimicrob Agents Chemother, 2010)
Converted amounts (≈) assume the structure as drawn.

Columns and labels:
Assay type in all cases: functional
Staphylococcus aureus [1] = test: Antimicrobial activity against vancomycin-intermediate Staphylococcus aureus after 24 hrs by microdilution method in presence of 50% human serum; settings: for MBC / MIC50 / MIC90: Staphylococcus aureus, 24 h
Summary of the method: (§1)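 Broth microdilution per CLSI, inoculum 5 × 10^5 CFU/ml, 24 h at 35°C, in duplicate. Medium was 50% (vol/vol) human serum plus 50% broth, final 25 SMHB for TD-1792 and 50 SMHB for daptomycin. Serum was heated 56°C for 1 h and filtered through 0.8, 0.5 and 0.22 μm. MBC by plating clear wells on BHI agar.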

Staphylococcus aureus [2] = test: Antimicrobial activity against vancomycin-intermediate Staphylococcus aureus isolate NJ992 assessed as bacterial count at 8 times MIC after 24 hrs by colony counting method in presence of 50% human serum
Summary of the method: (§2)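 Time-kill in triplicate, starting inoculum 5 × 10^6 CFU/ml from a mid-exponential culture. Medium was 50% heat-treated, filtered human serum plus 50% broth, final 25 SMHB for TD-1792 and 50 SMHB for daptomycin. Drug at multiples of MIC. Samples to 24 h were plated on BHI agar for 24 h at 35°C. Value is the log10 CFU/ml change from baseline at 24 h.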

Staphylococcus aureus [3] = test: Antimicrobial activity against vancomycin-resistant Staphylococcus aureus isolate PA assessed as bacterial count at 32 times MIC after 24 hrs by colony counting method in presence of 50% human serum; summary of the method: as §2
[4] = test system: Staphylococcus haemolyticus; test: Ratio of MIC for vancomycin-intermediate Staphylococcus haemolyticus in presence of 50% human serum to MIC for vancomycin-intermediate Staphylococcus haemolyticus
Summary of the method: (§3)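 Ratio of the broth microdilution MIC (5 × 10^5 CFU/ml, 24 h, 35°C, duplicate) measured in 50% heat-treated human serum/supplemented Mueller-Hinton broth to the MIC measured in supplemented broth alone.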

[5] = test system: Staphylococcus haemolyticus; test: Antimicrobial activity against vancomycin-intermediate Staphylococcus haemolyticus after 24 hrs by microdilution method in presence of 50% human serum; settings: for MBC / MIC50 / MIC90: Staphylococcus haemolyticus, 24 h
Summary of the method: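 Broth microdilution MIC/MBC (5 × 10^5 CFU/ml, 24 h, 35°C, duplicate) in 50% heat-treated (56°C, 1 h), filtered human serum plus supplemented Mueller-Hinton broth, with final broth strength 25 for TD-1792 and 50 for daptomycin. MBC was taken by plating clear wells on BHI agar.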

Staphylococcus aureus [6] = test: Antimicrobial activity against vancomycin-resistant Staphylococcus aureus isolate NY after 24 hrs by microdilution method in presence of 50% human serum; summary of the method: as §1
Staphylococcus aureus [7] = test: Antimicrobial activity against vancomycin-intermediate Staphylococcus aureus isolate MU50 assessed as bacterial count at 4 times MIC after 24 hrs by colony counting method
Summary of the method: (§4)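 24-h time-kill run in triplicate in supplemented Mueller-Hinton broth (12.5 μg/ml Mg, 25 μg/ml Ca), adjusted to 1.1–1.3 mM Ca for daptomycin. […] Samples were taken at 0, 1, 4, 8 and 24 h and counted on BHI agar after 24 h at 35°C. Value is log10 CFU/ml change from baseline at 24 h.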

Staphylococcus aureus [8] = test: Antimicrobial activity against vancomycin-resistant Staphylococcus aureus isolate MI assessed as bacterial count at 16 times MIC after 24 hrs by colony counting method in presence of 50% human serum; summary of the method: as §2
Staphylococcus aureus [9] = test: Ratio of MIC for vancomycin-intermediate Staphylococcus aureus isolate NJ992 in presence of 50% human serum to MIC for vancomycin-intermediate Staphylococcus aureus isolate NJ992; summary of the method: as §3
Staphylococcus aureus [10] = test: Antimicrobial activity against vancomycin-intermediate Staphylococcus aureus isolate MU50 assessed as bacterial count at 8 times MIC after 24 hrs by colony counting method in presence of 50% human serum
Summary of the method: (§5)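 Triplicate 24-h time-kill in 50% human serum (heated 56°C 1 h, filtered) mixed with supplemented Mueller-Hinton broth, giving final 25 μg/ml Ca broth strength for TD-1792 and 50 for daptomycin. […] Samples from 0 to 24 h were counted on BHI agar (35°C, 24 h). Value is log10 CFU/ml change from baseline.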

Staphylococcus aureus [11] = test: Antimicrobial activity against vancomycin-intermediate Staphylococcus aureus isolate MU50 assessed as bacterial count at 32 times MIC after 24 hrs by colony counting method; summary of the method: as §4
Staphylococcus aureus [12] = test: Antimicrobial activity against vancomycin-resistant Staphylococcus aureus isolate MI after 24 hrs by microdilution method in presence of 50% human serum; summary of the method: as §1
Staphylococcus aureus [13] = test: Antimicrobial activity against vancomycin-heteroresistant Staphylococcus aureus after 24 hrs by microdilution method in presence of 50% human serum; summary of the method: as §1
Staphylococcus aureus [14] = test: Antimicrobial activity against vancomycin-resistant Staphylococcus aureus isolate PA assessed as bacterial count at 8 times MIC after 24 hrs by colony counting method in presence of 50% human serum; summary of the method: as §2
Staphylococcus aureus [15] = test: Antimicrobial activity against vancomycin-resistant Staphylococcus aureus isolate MI assessed as bacterial count at 8 times MIC after 24 hrs by colony counting method
Summary of the method: (§6)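 Time-kill in triplicate. Mid-exponential culture (OD600 ~0.3) diluted in supplemented Mueller-Hinton broth to 5 × 10^6 CFU/ml. Daptomycin was run at physiologic calcium, 1.1 to 1.3 mM. […] Samples at 0, 1, 4, 8 and 24 h were diluted in cold saline or vacuum filtered, then spiral-plated on BHI agar for 24 h at 35°C. Value is the log10 CFU/ml change from baseline at 24 h.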

Staphylococcus aureus [16] = test: Antimicrobial activity against vancomycin-resistant Staphylococcus aureus isolate MI assessed as bacterial count at 16 times MIC after 24 hrs by colony counting method; summary of the method: as §6
Staphylococcus aureus [17] = test: Antimicrobial activity against vancomycin-resistant Staphylococcus aureus isolate MI assessed as bacterial count at 4 times MIC after 24 hrs by colony counting method in presence of 50% human serum; summary of the method: as §2
Staphylococcus aureus [18] = test: Antimicrobial activity against vancomycin-intermediate Staphylococcus aureus isolate MU50 assessed as bacterial count at 16 times MIC after 24 hrs by colony counting method; summary of the method: as §6
Staphylococcus aureus [19] = test: Ratio of MIC for vancomycin-intermediate Staphylococcus aureus isolate MU50 in presence of 50% human serum to MIC for vancomycin-intermediate Staphylococcus aureus isolate MU50; summary of the method: as §3
Staphylococcus aureus [20] = test: Antimicrobial activity against vancomycin-intermediate Staphylococcus aureus isolate NJ992 assessed as bacterial count at 32 times MIC after 24 hrs by colony counting method in presence of 50% human serum; summary of the method: as §5
Staphylococcus aureus [21] = test: Antimicrobial activity against vancomycin-intermediate Staphylococcus aureus isolate MU50 after 24 hrs by microdilution method; settings: isolate MU50, 24 h
Summary of the method: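 Broth microdilution per CLSI, inoculum 5 × 10^5 CFU/ml, Mueller-Hinton broth with 12.5 μg/ml magnesium and 25 μg/ml calcium (SMHB). Daptomycin was instead tested in SMHB at physiologic calcium (final 1.1 to 1.3 mM). Incubation 24 h at 35°C; MIC read; run in duplicate. MBC from 5-μl samples of clear wells plated on BHI agar, 24 h at 35°C.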

Staphylococcus aureus [22] = test: Antimicrobial activity against vancomycin-resistant Staphylococcus aureus isolate MI assessed as bacterial count at 32 times MIC after 24 hrs by colony counting method in presence of 50% human serum; summary of the method: as §2

Structure (SMILES) | MBC50 (Staphylococcus aureus [1]) [µg/mL] | MBC90 (Staphylococcus aureus [1]) [µg/mL] | MBC (Staphylococcus aureus [1]) [µg/mL] | MIC50 (Staphylococcus aureus [1]) [µg/mL] | MIC90 (Staphylococcus aureus [1]) [µg/mL] | log10CFU/ml (Staphylococcus aureus [2]) | log10CFU/ml (Staphylococcus aureus [3]) | Ratio [4] | MBC50 [5] [µg/mL] | MBC90 [5] [µg/mL] | MBC [5] [µg/mL] | MIC50 [5] [µg/mL] | MIC90 [5] [µg/mL] | MBC (Staphylococcus aureus [6]) [µg/mL] | MIC (Staphylococcus aureus [6]) [µg/mL] | log10CFU/ml (Staphylococcus aureus [7]) | log10CFU/ml (Staphylococcus aureus [8]) | Ratio (Staphylococcus aureus [9]) | log10CFU/ml (Staphylococcus aureus [10]) | log10CFU/ml (Staphylococcus aureus [11]) | further results
CCCCCCCCCC(=O)N[C@@H](Cc1c[nH]c2ccccc12)C(=O)N[C@H](CC(N)=O)C(=O)N[C@@H](CC(=O)O)C(=O)N[C@@H]1C(=O)NCC(=O)N[C@@H](CCCN)C(=O)N[C@@H](CC(=O)O)C(=O)N[C@H](C)C(=O)N[C@@H](CC(=O)O)C(=O)NCC(=O)N[C@H](CO)C(=O)N[C@@H]([C@H](C)CC(=O)O)C(=O)N[C@@H](CC(=O)c2ccccc2N)C(=O)O[C@@H]1C | 4 | 8 | 1 | 1 | 4 | 5.01 | 5.11 | 2 | 4 | 8 | 1 | 1 | 4 | 0.25 | 0.25 | 3.02 | 4.6 | 2 | 4.13 | 5.12 | MBC (Staphylococcus aureus [12]): 1 µg/mL; MIC (Staphylococcus aureus [12]): 0.5 µg/mL; MBC (Staphylococcus aureus [13]): 1 µg/mL; MIC50 (Staphylococcus aureus [13]): 1 µg/mL; MIC90 (Staphylococcus aureus [13]): 4 µg/mL; log10CFU/ml (Staphylococcus aureus [14]): 5.11; log10CFU/ml (Staphylococcus aureus [15]): 5; log10CFU/ml (Staphylococcus aureus [16]): 4.96; log10CFU/ml (Staphylococcus aureus [17]): 2.53; log10CFU/ml (Staphylococcus aureus [18]): 5.12; Ratio (Staphylococcus aureus [19]): 2; log10CFU/ml (Staphylococcus aureus [20]): 5.04; MBC (Staphylococcus aureus [21]): 1 µg/mL (≈ 0.617 µM); MIC (Staphylococcus aureus [21]): 1 µg/mL (≈ 0.617 µM); log10CFU/ml (Staphylococcus aureus [22]): 5.11
CN[C@H](CC(C)C)C(=O)N[C@H]1C(=O)N[C@@H](CC(N)=O)C(=O)N[C@H]2C(=O)N[C@H]3C(=O)N[C@H](C(=O)N[C@H](C(=O)NCCCO/N=C(\C(=O)N[C@@H]4C(=O)N5C(C(=O)[O-])=C(C[n+]6ccccc6)CS[C@H]45)c4nc(N)sc4Cl)c4cc(O)cc(O)c4-c4cc3ccc4O)[C@H](O)c3ccc(c(Cl)c3)Oc3cc2cc(c3O[C@@H]2O[C@H](CO)[C@@H](O)[C@H](O)[C@H]2O[C@H]2C[C@](C)(N)[C@H](O)[C@H](C)O2)Oc2ccc(cc2Cl)[C@H]1O | 0.25 | 0.5 | 0.03 | 0.25 | 0.5 | 4.09 | 5.09 | 2 | 0.25 | 0.5 | 0.03 | 0.25 | 0.5 | 0.5 | 0.25 | 3.77 | 4.11 | 4 | 3.6 | 4.92 | MBC (Staphylococcus aureus [12]): 8 µg/mL; MIC (Staphylococcus aureus [12]): 2 µg/mL; MBC (Staphylococcus aureus [13]): 0.03 µg/mL; MIC50 (Staphylococcus aureus [13]): 0.25 µg/mL; MIC90 (Staphylococcus aureus [13]): 0.5 µg/mL; log10CFU/ml (Staphylococcus aureus [14]): 4.65; log10CFU/ml (Staphylococcus aureus [15]): 3.27; log10CFU/ml (Staphylococcus aureus [16]): 3.34; log10CFU/ml (Staphylococcus aureus [17]): 4.12; log10CFU/ml (Staphylococcus aureus [18]): 4.94; Ratio (Staphylococcus aureus [19]): 2; log10CFU/ml (Staphylococcus aureus [20]): 4.92; MBC (Staphylococcus aureus [21]): 0.03 µg/mL (≈ 0.0151 µM); MIC (Staphylococcus aureus [21]): 0.03 µg/mL (≈ 0.0151 µM); log10CFU/ml (Staphylococcus aureus [22]): 4.03
